Test results as given in ChEMBL document CHEMBL4387703, “Lead optimization and biological evaluation of fragment-based cN-II inhibitors” (Eur J Med Chem, 2019).
Activity calls are given as the source filed them. The calls are words filed in the database; no cut-off is given here.

Molecular target: 5'-nucleotidase (Homo sapiens) (UniProt P21589)
Experiment: Inhibition of recombinant cN-II (unknown origin) assessed as reduction in inorganic phosphate production at 200 uM pre-incubated for 10 mins followed by addition of IMP as substrate and measured after 5 mins by malachite green based assay relative to control
Summary of the method: (§1)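 Purified recombinant cN-II (0.1 μM final) in 50 mM imidazole pH 6.5, 500 mM NaCl and 10 mM MgCl2 was preincubated on ice with compound for 10 min. IMP (50 μM, equimolar Mg) was then added for 5 min at 37 °C.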

5'-nucleotidase (Homo sapiens), sequence (P21589 whole entry): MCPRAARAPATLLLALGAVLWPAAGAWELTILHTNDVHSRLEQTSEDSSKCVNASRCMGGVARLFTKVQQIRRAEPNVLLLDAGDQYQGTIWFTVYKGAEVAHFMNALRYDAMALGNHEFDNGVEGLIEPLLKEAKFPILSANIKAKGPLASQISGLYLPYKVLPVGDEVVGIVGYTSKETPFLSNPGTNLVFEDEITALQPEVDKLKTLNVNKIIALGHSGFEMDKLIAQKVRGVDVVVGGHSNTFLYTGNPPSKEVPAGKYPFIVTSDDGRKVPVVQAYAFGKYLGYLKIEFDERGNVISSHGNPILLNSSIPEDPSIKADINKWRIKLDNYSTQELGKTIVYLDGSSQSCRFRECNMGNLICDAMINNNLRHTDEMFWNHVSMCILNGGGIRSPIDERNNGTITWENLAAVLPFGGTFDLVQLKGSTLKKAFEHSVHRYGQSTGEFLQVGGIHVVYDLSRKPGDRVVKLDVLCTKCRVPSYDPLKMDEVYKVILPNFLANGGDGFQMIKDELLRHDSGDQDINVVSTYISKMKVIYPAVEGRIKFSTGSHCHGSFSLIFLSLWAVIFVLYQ

Point of comparison: `CCOC(=O)Cn1cnc2c(NC(=O)c3ccc(-c4ccccc4-c4nn[nH]n4)cc3)ncnc21`, inhibition 27%. Against it:
- O=C(O)Cn1cnc2c(NC(=O)c3cccc(-c4ccccc4)c3)ncnc21 — higher, 62%
- O=C(Nc1ncnc2c1ncn2Cc1ccccc1)c1cccc(-c2ccccc2)c1 — higher, 57%
- O=C(Nc1ncnc2[nH]cnc12)c1cccc(-c2ccc(-c3nn[nH]n3)cc2)c1 — higher, 60%
- CCOC(=O)Cn1cnc2c(NC(=O)c3cccc(-c4ccccc4)c3)ncnc21 — higher, 60%
- O=C(Nc1ncnc2c1ncn2COCc1ccccc1)c1cccc(-c2ccccc2)c1 — higher, 34%
- O=C(Nc1ncnc2ncn(Cc3ccccc3)c12)c1cccc(-c2ccccc2)c1 — higher, 52%
- O=C(Nc1ncnc2[nH]cnc12)c1cccc(-c2ccccc2)c1 — higher, 68%
- CC(=O)OCCn1cnc2c(NC(=O)c3cccc(-c4ccccc4)c3)ncnc21 — higher, 62%
- O=C(Nc1ncnc2[nH]cnc12)c1cccc(-c2ccccc2-c2nn[nH]n2)c1 — the same, 27%
- CCOP(=O)(O)Cn1cnc(-c2cccc(-c3cccc(C(=O)Nc4ncnc5nc[nH]c45)c3)c2)c1 — higher, 75%
- O=C(Nc1ncnc2[nH]cnc12)c1cccc(-c2cccc(-c3nn[nH]n3)c2)c1 — higher, 50%
- O=C(Nc1ncnc2[nH]cnc12)c1ccc(-c2ccccc2-c2nn[nH]n2)cc1 — lower, 10%
- CCOC(=O)Cn1cnc2c(N)ncnc21 — lower, 3%
- CCOP(=O)(Cn1cnc2c(NC(=O)c3cccc(-c4ccccc4)c3)ncnc21)OCC — higher, 47%
- O=C(Nc1ncnc2ncn(COCc3ccccc3)c12)c1cccc(-c2ccccc2)c1 — higher, 50%
- O=C(Nc1ncnc2[nH]cnc12)c1ccccc1-c1ccc(-c2nn[nH]n2)cc1 — higher, 30%
- CCOP(=O)(O)Cn1cnc(-c2cccc(-c3cccc(C(=O)Nc4ncnc5ncn(COCc6ccccc6)c45)c3)c2)c1 — higher, 60%
- O=C(Nc1ncnc2nc[nH]c12)c1cccc(-c2cccc(-c3cn(CP(=O)(O)O)cn3)c2)c1 — higher, 49%
- O=C(Nc1ncnc2c1ncn2CCO)c1cccc(-c2ccccc2)c1 — higher, 46%

Molecular target: T1, 5'-nucleotidase (Rattus norvegicus) (UniProt P21588)
T1 sequence (whole entry): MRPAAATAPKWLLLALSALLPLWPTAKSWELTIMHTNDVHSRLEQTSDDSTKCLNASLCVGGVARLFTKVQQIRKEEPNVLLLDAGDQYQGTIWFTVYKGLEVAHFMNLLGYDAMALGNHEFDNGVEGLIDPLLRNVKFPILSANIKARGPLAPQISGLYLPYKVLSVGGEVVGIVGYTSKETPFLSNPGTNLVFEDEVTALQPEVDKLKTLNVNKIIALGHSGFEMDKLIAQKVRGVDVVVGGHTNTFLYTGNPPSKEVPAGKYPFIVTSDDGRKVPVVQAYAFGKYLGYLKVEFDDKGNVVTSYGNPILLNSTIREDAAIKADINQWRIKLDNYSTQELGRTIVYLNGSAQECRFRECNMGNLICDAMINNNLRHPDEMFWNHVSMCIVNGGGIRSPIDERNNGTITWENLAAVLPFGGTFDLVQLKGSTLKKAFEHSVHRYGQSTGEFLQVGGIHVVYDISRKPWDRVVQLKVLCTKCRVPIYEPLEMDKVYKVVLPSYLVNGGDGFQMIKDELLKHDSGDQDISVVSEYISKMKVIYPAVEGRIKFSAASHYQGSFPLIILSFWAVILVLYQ
Experiment: Inhibition of purified rat liver 5'-nucleotidase using IMP as substrate assessed as reduction in substrate dephosphorylation at 7 to 10 mM

With `CC(C)CSC[C@H]1O[C@@H](n2cnc3c(=O)[nH]cnc32)[C@H](O)[C@@H]1O` the inhibition was 50%.

Molecular target: 5'-nucleotidase (Homo sapiens) (UniProt P21589)
Experiment: Inhibition of recombinant cN-II (unknown origin) assessed as reduction in inorganic phosphate production at 1 mM pre-incubated for 10 mins followed by addition of IMP as substrate and measured after 5 mins by malachite green based assay relative to control
Summary of the method: as §1

For `CC(=O)OCCn1cnc2c(N)ncnc21`, the inhibition was “inactive”.
For `Nc1ncnc2ncn(COCc3ccccc3)c12`, the inhibition was “inactive”.
For `CCOP(=O)(Cn1cnc2c(N)ncnc21)OCC`, the inhibition was “inactive”.

Point of comparison: `Nc1ncnc2c1ncn2COCc1ccccc1`, inhibition 13%. Against it:
- Nc1ncnc2ncn(Cc3ccccc3)c12 — higher, 26%
- Nc1ncnc2c1ncn2Cc1ccccc1 — higher, 23%

Molecular target: T1, 5'-nucleotidase (Rattus norvegicus)
Experiment: Inhibition of purified rat liver 5'-nucleotidase using IMP as substrate assessed as reduction in substrate dephosphorylation at 2 to 6 mM

Work on `CC(C)CSC[C@H]1O[C@@H](n2cnc3c(N)ncnc32)[C@H](O)[C@@H]1O` yielded an inhibition of 50%.
